Paper PMC4832308 (Cancer, 2015)

Test system: patients with advanced solid tumors or multiple myeloma
Experiment: phase 1 dose escalation: safety, tolerability, DLT, MTD
Type: in vivo, human
How it was run: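 Modified accelerated titration from 7.5 mg, oral daily in 28-day cycles. Single-patient cohorts used 100% increments until the first drug-related grade ≥2 toxicity, then 6-patient cohorts used ~50% steps. A dose with ≥2 DLTs was nontolerated. MTD was the last lower dose with 0–1 of 6 DLTs in cycle 1. Adverse events were graded by NCI CTCAE version 4.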

CO[C@H]1CC[C@H](N2C(=O)CNc3ncc(-c4ccc(C(C)(C)O)nc4)nc32)CC1 [CC‐223]
Arthralgia (treatment‐related AE) (7.5 mg, Any Grade): 0 n (%) | Asthenia (treatment‐related AE) (7.5 mg, Any Grade): 0 n (%) | Decreased appetite (treatment‐related AE) (7.5 mg, Any Grade): 0 n (%) | Diarrhea (treatment‐related AE) (7.5 mg, Any Grade): 0 n (%) | Dry mouth (treatment‐related AE) (7.5 mg, Any Grade): 0 n (%) | Dysgeusia (treatment‐related AE) (7.5 mg, Any Grade): 1 (100) n (%) | Dyspnea (treatment‐related AE) (7.5 mg, Any Grade): 0 n (%) | Fatigue (treatment‐related AE) (7.5 mg, Any Grade): 1 (100) n (%) | Hyperglycemia (treatment‐related AE) (7.5 mg, Any Grade): 0 n (%) | Increased glycosylated hemoglobin (treatment‐related AE) (7.5 mg, Any Grade): 0 n (%) | Mucositis (treatment‐related AE) (7.5 mg, Any Grade): 0 n (%) | Nausea (treatment‐related AE) (7.5 mg, Any Grade): 1 (100) n (%) | Pruritus (treatment‐related AE) (7.5 mg, Any Grade): 0 n (%) | Rash (treatment‐related AE) (7.5 mg, Any Grade): 0 n (%) | Rash pruritic (treatment‐related AE) (7.5 mg, Any Grade): 0 n (%) | Thrombocytopenia (treatment‐related AE) (7.5 mg, Any Grade): 0 n (%) | Vomiting (treatment‐related AE) (7.5 mg, Any Grade): 0 n (%) | Arthralgia (treatment‐related AE) (7.5 mg, Grade ≥3): 0 n (%) | Asthenia (treatment‐related AE) (7.5 mg, Grade ≥3): 0 n (%) | Decreased appetite (treatment‐related AE) (7.5 mg, Grade ≥3): 0 n (%) | Diarrhea (treatment‐related AE) (7.5 mg, Grade ≥3): 0 n (%) | Dry mouth (treatment‐related AE) (7.5 mg, Grade ≥3): 0 n (%) | Dysgeusia (treatment‐related AE) (7.5 mg, Grade ≥3): 0 n (%) | Dyspnea (treatment‐related AE) (7.5 mg, Grade ≥3): 0 n (%) | Fatigue (treatment‐related AE) (7.5 mg, Grade ≥3): 0 n (%) | Hyperglycemia (treatment‐related AE) (7.5 mg, Grade ≥3): 0 n (%) | Increased glycosylated hemoglobin (treatment‐related AE) (7.5 mg, Grade ≥3): 0 n (%) | Mucositis (treatment‐related AE) (7.5 mg, Grade ≥3): 0 n (%) | Nausea (treatment‐related AE) (7.5 mg, Grade ≥3): 0 n (%) | Pruritus (treatment‐related AE) (7.5 mg, Grade ≥3): 0 n (%) | Rash (treatment‐related AE) (7.5 mg, Grade ≥3): 0 n (%) | Rash pruritic (treatment‐related AE) (7.5 mg, Grade ≥3): 0 n (%) | Thrombocytopenia (treatment‐related AE) (7.5 mg, Grade ≥3): 0 n (%) | Vomiting (treatment‐related AE) (7.5 mg, Grade ≥3): 0 n (%) | Dose interruptions (15 mg): 2 | Dose reductions (15 mg): 0 | Arthralgia (treatment‐related AE) (15 mg, Any Grade): 0 n (%) | Asthenia (treatment‐related AE) (15 mg, Any Grade): 1 (50) n (%) | Decreased appetite (treatment‐related AE) (15 mg, Any Grade): 0 n (%) | Diarrhea (treatment‐related AE) (15 mg, Any Grade): 1 (50) n (%) | Dry mouth (treatment‐related AE) (15 mg, Any Grade): 0 n (%) | Dysgeusia (treatment‐related AE) (15 mg, Any Grade): 1 (50) n (%) | Dyspnea (treatment‐related AE) (15 mg, Any Grade): 0 n (%) | Fatigue (treatment‐related AE) (15 mg, Any Grade): 1 (50) n (%) | Hyperglycemia (treatment‐related AE) (15 mg, Any Grade): 0 n (%) | Increased glycosylated hemoglobin (treatment‐related AE) (15 mg, Any Grade): 0 n (%) | Mucositis (treatment‐related AE) (15 mg, Any Grade): 1 (50) n (%) | Nausea (treatment‐related AE) (15 mg, Any Grade): 0 n (%) | Pruritus (treatment‐related AE) (15 mg, Any Grade): 1 (50) n (%) | Rash (treatment‐related AE) (15 mg, Any Grade): 1 (50) n (%) | Rash pruritic (treatment‐related AE) (15 mg, Any Grade): 0 n (%) | Thrombocytopenia (treatment‐related AE) (15 mg, Any Grade): 0 n (%) | Vomiting (treatment‐related AE) (15 mg, Any Grade): 0 n (%) | Arthralgia (treatment‐related AE) (15 mg, Grade ≥3): 0 n (%) | Asthenia (treatment‐related AE) (15 mg, Grade ≥3): 0 n (%) | Decreased appetite (treatment‐related AE) (15 mg, Grade ≥3): 0 n (%) | Diarrhea (treatment‐related AE) (15 mg, Grade ≥3): 0 n (%) | Dry mouth (treatment‐related AE) (15 mg, Grade ≥3): 0 n (%) | Dysgeusia (treatment‐related AE) (15 mg, Grade ≥3): 0 n (%) | Dyspnea (treatment‐related AE) (15 mg, Grade ≥3): 0 n (%) | Fatigue (treatment‐related AE) (15 mg, Grade ≥3): 0 n (%) | Hyperglycemia (treatment‐related AE) (15 mg, Grade ≥3): 0 n (%) | Increased glycosylated hemoglobin (treatment‐related AE) (15 mg, Grade ≥3): 0 n (%) | Mucositis (treatment‐related AE) (15 mg, Grade ≥3): 0 n (%) | Nausea (treatment‐related AE) (15 mg, Grade ≥3): 0 n (%) | Pruritus (treatment‐related AE) (15 mg, Grade ≥3): 0 n (%) | Rash (treatment‐related AE) (15 mg, Grade ≥3): 0 n (%) | Rash pruritic (treatment‐related AE) (15 mg, Grade ≥3): 0 n (%) | Thrombocytopenia (treatment‐related AE) (15 mg, Grade ≥3): 0 n (%) | Vomiting (treatment‐related AE) (15 mg, Grade ≥3): 0 n (%) | Dose interruptions (30 mg): 8 | Dose reductions (30 mg): 0 | Arthralgia (treatment‐related AE) (30 mg, Any Grade): 0 n (%) | Asthenia (treatment‐related AE) (30 mg, Any Grade): 2 (22) n (%) | Decreased appetite (treatment‐related AE) (30 mg, Any Grade): 4 (44) n (%) | Diarrhea (treatment‐related AE) (30 mg, Any Grade): 3 (33) n (%) | Dry mouth (treatment‐related AE) (30 mg, Any Grade): 1 (11) n (%) | Dysgeusia (treatment‐related AE) (30 mg, Any Grade): 0 n (%) | Dyspnea (treatment‐related AE) (30 mg, Any Grade): 1 (11) n (%) | Fatigue (treatment‐related AE) (30 mg, Any Grade): 4 (44) n (%) | Hyperglycemia (treatment‐related AE) (30 mg, Any Grade): 4 (44) n (%) | Increased glycosylated hemoglobin (treatment‐related AE) (30 mg, Any Grade): 0 n (%) | Mucositis (treatment‐related AE) (30 mg, Any Grade): 2 (22) n (%) | Nausea (treatment‐related AE) (30 mg, Any Grade): 4 (44) n (%) | Pruritus (treatment‐related AE) (30 mg, Any Grade): 1 (11) n (%) | Rash (treatment‐related AE) (30 mg, Any Grade): 1 (11) n (%) | Rash pruritic (treatment‐related AE) (30 mg, Any Grade): 1 (11) n (%) | Thrombocytopenia (treatment‐related AE) (30 mg, Any Grade): 1 (11) n (%) | Vomiting (treatment‐related AE) (30 mg, Any Grade): 2 (22) n (%) | Arthralgia (treatment‐related AE) (30 mg, Grade ≥3): 0 n (%) | Asthenia (treatment‐related AE) (30 mg, Grade ≥3): 0 n (%) | Decreased appetite (treatment‐related AE) (30 mg, Grade ≥3): 0 n (%) | Diarrhea (treatment‐related AE) (30 mg, Grade ≥3): 0 n (%) | Dry mouth (treatment‐related AE) (30 mg, Grade ≥3): 0 n (%) | Dysgeusia (treatment‐related AE) (30 mg, Grade ≥3): 0 n (%) | Dyspnea (treatment‐related AE) (30 mg, Grade ≥3): 0 n (%) | Fatigue (treatment‐related AE) (30 mg, Grade ≥3): 0 n (%) | Hyperglycemia (treatment‐related AE) (30 mg, Grade ≥3): 2 (22) n (%) | Increased glycosylated hemoglobin (treatment‐related AE) (30 mg, Grade ≥3): 0 n (%) | Mucositis (treatment‐related AE) (30 mg, Grade ≥3): 0 n (%) | Nausea (treatment‐related AE) (30 mg, Grade ≥3): 0 n (%) | Pruritus (treatment‐related AE) (30 mg, Grade ≥3): 0 n (%) | Rash (treatment‐related AE) (30 mg, Grade ≥3): 0 n (%) | Rash pruritic (treatment‐related AE) (30 mg, Grade ≥3): 0 n (%) | Thrombocytopenia (treatment‐related AE) (30 mg, Grade ≥3): 0 n (%) | Vomiting (treatment‐related AE) (30 mg, Grade ≥3): 0 n (%) | Dose interruptions (45 mg): 5 | Dose reductions (45 mg): 1 | Arthralgia (treatment‐related AE) (45 mg, Any Grade): 2 (22) n (%) | Asthenia (treatment‐related AE) (45 mg, Any Grade): 1 (11) n (%) | Decreased appetite (treatment‐related AE) (45 mg, Any Grade): 3 (33) n (%) | Diarrhea (treatment‐related AE) (45 mg, Any Grade): 4 (44) n (%) | Dry mouth (treatment‐related AE) (45 mg, Any Grade): 2 (22) n (%) | Dysgeusia (treatment‐related AE) (45 mg, Any Grade): 2 (22) n (%)
